In ChEMBL document CHEMBL1133720, “Structural studies on bioactive compounds. 32. Oxidation of tyrphostin protein tyrosine kinase inhibitors with hypervalent iodine reagents” (J Med Chem, 2000):

Experiments:
Cell line = assay: Inhibition of proliferation in NCI panel of 60 human cell lines (Range is 20-80 uM); type: functional
[1] = target: Receptor tyrosine-protein kinase erbB-2; assay: Inhibition of c-erbB2 receptor
MCF7 [2] = assay: (§1) Inhibition of MCF-7 human breast tumor cell proliferation; type: functional, cell-based
How it was run: (§2)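 Seven-day MTT assay at 250-300 cells/well in RPMI 1640 with 10% FCS. After a 24-h drug-free attachment at 37 °C/5% CO₂, drug was added at 1 nM-100 µM (final DMSO <0.25%). MTT was added at a final 400 µg/mL for 4 h, formazan was dissolved in DMSO-glycine (4:1) and absorbance read at 550 nm. IC50 is the mean of at least three experiments.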

MCF7 [3] = assay: as §1; type: functional, cell-based; how it was run: as §2; remark: listed apart in the source
MCF7 [4] = assay: Inhibition of TGF-alpha stimulated MCF-7 human breast tumor cell proliferation; type: functional, cell-based
How it was run: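 MCF-7 cells, 5 × 10³/well, were plated in phenol red-free RPMI 1640 with 5% charcoal-stripped FCS and allowed to attach overnight. Growth factor (IGF-I, IGF-II or TGF-α, as the line names) was then added together with drug. Cells grew a further 7 days, and viable cells were counted by MTT. IC50 is the mean of at least three experiments.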

MCF7 [5] = assay: Inhibition of MCF-7/adr human breast tumor cell proliferation; type: functional, cell-based; how it was run: as §2
MDA-MB-231 = assay: Inhibition of MDA-231 human breast tumor cell proliferation; type: functional, cell-based
How it was run: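 MTT assay, 7-day continuous drug exposure. Cells seeded at 250-300 cells/well in RPMI 1640 with 10% FCS and penicillin/streptomycin, attached over 24 h drug-free at 37 °C/5% CO2. Drug range 1 nM-100 µM from DMSO stocks, final DMSO <0.25%. MTT 400 µg/mL final for 4 h, formazan dissolved in DMSO-glycine, absorbance 550 nm. IC50 is the mean of at least three experiments.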

SK-BR-3 = assay: Inhibition of SBBr3 human breast tumor cell proliferation; type: functional, cell-based; how it was run: as §2
T47D = assay: Inhibition of T47D human breast tumor cell proliferation; type: functional, cell-based; how it was run: as §2
ZR-75-1 = assay: Inhibition of ZR-75-1 human breast tumor cell proliferation; type: functional, cell-based; how it was run: as §2
MDA-MB-468 = assay: Inhibition of MDA-468 human breast tumor cell proliferation; type: functional, cell-based; how it was run: as §2

COc1cc(C(C)=O)cc(-c2cc(C(C)=O)cc(OC)c2O)c1O
GI50 (Cell line): 80 µM

COc1cc(/C=C(\C#N)C(N)=O)cc(Sc2nc3ccccc3s2)c1O
IC50 [1]: 0.35 µM

COc1cc(/C=C(\C#N)c2ccccn2)cc(-c2cc(/C=C(\C#N)c3ccccn3)cc(OC)c2O)c1O
GI50 (Cell line): 80 µM

CCOc1cc(C=C(C#N)C#N)cc(-c2cc(C=C(C#N)C#N)cc(OCC)c2O)c1O
GI50 (Cell line): 80 µM

COc1cc(/C=C(\C#N)C(N)=O)cc(-c2cc(/C=C(\C#N)C(N)=O)cc(OC)c2O)c1O
GI50 (Cell line): 80 µM

N#C/C(=C\c1ccc(Oc2ccccc2)c(I)c1)C(N)=O
GI50 (Cell line): 80 µM

COC(=O)/C(C#N)=C/c1cc(OC)c(O)c(-c2cc(/C=C(\C#N)C(=O)OC)cc(OC)c2O)c1
GI50 (Cell line): 80 µM

N#C/C(=C\c1ccc(O)cc1)c1ccccn1
IC50 (MCF7 [2]): 15 µM | IC50 (MCF7 [3]): 73.8 µM | IC50 (MCF7 [4]): 67.7 µM | IC50 (MCF7 [5]): 51.2 µM | IC50 (MDA-MB-231): 40.3 µM | IC50 (SK-BR-3): 7.8 µM | IC50 (T47D): 36.3 µM | IC50 (ZR-75-1): 48.5 µM | IC50 (MDA-MB-468): 0.45 µM

COC(=O)c1cc(OC)c(O)c(-c2cc(C(=O)OC)cc(OC)c2O)c1
GI50 (Cell line): 80 µM

N#C/C(=C\c1ccc(Oc2ccccc2)c(I)c1)C(=O)NCCCc1ccccc1
GI50 (Cell line): 80 µM

COc1cc(C=C(C#N)C#N)cc(-c2cc(C=C(C#N)C#N)cc(OC)c2O)c1O
GI50 (Cell line): 80 µM

N#C/C(=C\c1ccc(Oc2ccccc2)c(I)c1)c1ccccn1
IC50 (MCF7 [2]): 20 µM | IC50 (MCF7 [3]): 41.8 µM | IC50 (MCF7 [4]): 41 µM | IC50 (MCF7 [5]): 25.2 µM | IC50 (MDA-MB-231): 39.8 µM | IC50 (SK-BR-3): 6.5 µM | IC50 (T47D): 48.7 µM | IC50 (ZR-75-1): 24.7 µM | IC50 (MDA-MB-468): 0.3 µM

COc1cc(C=O)cc(-c2cc(C=O)cc(OC)c2O)c1O
GI50 (Cell line): 80 µM

COC1=C2C[C@@H](C)C[C@H](OC)[C@H](O)[C@@H](C)/C=C(\C)[C@H](OC(N)=O)[C@@H](OC)/C=C\C=C(/C)C(=O)NC(=CC1=O)C2=O [GELDANAMYCIN]
GI50 (Cell line): 0.327 µM

COC(=O)/C(C#N)=C/c1ccc(Oc2ccccc2)c(I)c1
GI50 (Cell line): 80 µM

COc1cc(/C=C(\C#N)c2ccccn2)ccc1O
IC50 (MCF7 [2]): 0.7 µM | IC50 (MCF7 [3]): 2.7 µM | IC50 (MCF7 [4]): 2.3 µM | IC50 (MCF7 [5]): 52.8 µM | IC50 (MDA-MB-231): 51 µM | IC50 (SK-BR-3): 0.5 µM | IC50 (T47D): 6 µM | IC50 (ZR-75-1): 2.6 µM | IC50 (MDA-MB-468): 0.06 µM

N#CC(C#N)=Cc1ccc(Oc2ccccc2)c(I)c1
GI50 (Cell line): 80 µM
